KCNK3 block = human KCNK3 channel inhibitors, primary screen, CHO cells, FluxOR thallium flux, B-score. Potassium channel subfamily K member 3 (Homo sapiens), O14649. FluxOR fluorescence; hits give low values. B-score at 10 µM. actives 0.84% (n = 340,000). AID 602410, 2012;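 active means B-score under library mean minus 4 SD, starting fluorescence ratio at most library mean plus 5 SD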;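 further: more negative B-score means stronger inhibition of thallium flux through KCNK3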
Target sequence (O14649 whole entry, looked up): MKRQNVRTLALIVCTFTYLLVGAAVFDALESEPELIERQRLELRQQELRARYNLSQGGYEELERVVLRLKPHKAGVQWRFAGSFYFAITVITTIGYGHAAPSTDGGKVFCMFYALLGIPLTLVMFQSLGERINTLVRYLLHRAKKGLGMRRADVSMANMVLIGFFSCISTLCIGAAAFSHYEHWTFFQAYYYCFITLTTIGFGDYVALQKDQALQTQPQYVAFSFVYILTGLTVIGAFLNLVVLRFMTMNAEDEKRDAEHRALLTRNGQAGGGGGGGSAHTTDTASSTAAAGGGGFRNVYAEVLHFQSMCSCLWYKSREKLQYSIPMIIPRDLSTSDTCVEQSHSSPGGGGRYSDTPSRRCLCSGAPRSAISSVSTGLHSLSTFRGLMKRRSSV
KCNQ1 block = inhibitors of human KCNQ1 channel, primary screen, cell-based, thallium flux, high-throughput. actives 1.3% (n = 310,000). B-score at 10 µM. AID 2642, 2010. CHO-K1 KCNQ1, FluxOR thallium flux fluorescence; hits give high values;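 active means compounds whose thallium flux B-score, printed positive for inhibition, exceeds three library SD while starting fluorescence stays within three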;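 further: channel opened by potassium depolarization with thallium stimulus after 20 min compound exposure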
KCNK9 inh = KCNK9 potassium channel inhibitors, primary screen, HEK293 cells, thallium flux; Potassium channel subfamily K member 9 (Homo sapiens), Q9NPC2; FluxOR thallium flux fluorescence; hits give low values; B-score at 10 µM; actives 1.2% (n = 310,000); AID 488922, 2010;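 active means ratio B-score over 3 SD below the library mean, with starting fluorescence within 5 SD of its mean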;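 further: negative B-score means less thallium flux so channel inhibition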
KCNQ1 act = potentiators or activators of KCNQ1 channel, primary screen, cell-based, thallium flux, high-throughput; Potassium voltage-gated channel subfamily KQT member 1 (Homo sapiens), P51787; CHO-K1 KCNQ1, thallium flux FluxOR fluorescence; hits give high values; B-score at 10 µM; actives 0.35% (n = 310,000); AID 2648, 2010;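 active means fluorescence ratio B-score, a plate-corrected score, at least three library SD, with initial intensity B-score within 5 SD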
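Assay system: CHO-K1 cells stably expressing KCNQ1. Medium: assay buffer for compound exposure, DMSO matched across wells. Timing: 37 °C overnight plating, 90-min dark dye load, 20-min compound pretreatment. Signal: kinetic FluxOR fluorescence, 10 s baseline plus 110 s post-stimulus.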
hERG protect = hERG rescue from dofetilide block, primary screen, cell-based, CHO-hERG, FluxOR thallium flux, dofetilide IC70. Voltage-gated inwardly rectifying potassium channel KCNH2 (Homo sapiens), Q12809. dofetilide IC70 present. activation (rescue from dofetilide block), less the hit threshold, % at 10 µM. actives 0.51% (n = 310,000). AID 1511, 2009;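 active means activation above the mean of controls blocked by dofetilide plus 5 SD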;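 further: thallium influx through hERG after potassium depolarization seen as dye fluorescence rise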
An asterisk follows results filed as active. An excerpt weighted towards active compounds, which were near 3.1% of everything screened.

For CCc1ccc(OCc2ccc(C(=O)O)o2)cc1 the results were KCNK3 block inactive, KCNQ1 block inactive, KCNK9 inh inactive, KCNQ1 act inactive and hERG protect 5.2*.
CC1Cc2ccccc2N1c1nc(C2CC2)nc2c1nnn2Cc1ccccc1 (configuration not stated) was read as KCNK3 block inactive, KCNQ1 block 6*, KCNK9 inh inactive, KCNQ1 act inactive and hERG protect -5.
For CN1CCC(C(=O)N2CCCC(C(=O)c3ccc4c5c(cccc35)CC4)C2)CC1 (configuration not stated) the results were KCNK3 block inactive, KCNQ1 block inactive, KCNK9 inh inactive, KCNQ1 act inactive and hERG protect -7.
For Cc1nc(=O)c(-c2ccccc2)c(C)n1-c1ccccc1 the results were KCNK3 block inactive, KCNQ1 block inactive, KCNK9 inh inactive, KCNQ1 act inactive and hERG protect 0.
Screening CC(C)CCNC(=O)NC(=O)COC(=O)CNC(=O)C1CCCCC1 returned KCNK3 block inactive, KCNQ1 block inactive, KCNK9 inh inactive, KCNQ1 act inactive and hERG protect -11.
`O=S1(=O)C=C(Oc2ccc(F)cc2)c2ccccc21` gave KCNK3 block inactive, KCNQ1 block inactive, KCNK9 inh inactive, KCNQ1 act inactive and hERG protect -7.
`CCC(C)NC(=O)c1ccc(CSCc2ccccc2Cl)o1` (configuration not stated) gave KCNK3 block inactive, KCNQ1 block inactive, KCNK9 inh -6.7*, KCNQ1 act inactive and hERG protect 1.
`Cc1ccc(-c2cccc(C3CC=CC4C3C(=O)N(Cc3ccccc3)C4c3ccc4ccccc4c3)c2)cc1` (configuration not stated) gave KCNK3 block inactive, KCNQ1 block inactive, KCNK9 inh inactive, KCNQ1 act inactive and hERG protect 8.4*.
For Cc1[nH]n(-c2ccccc2)c(=O)c1/C=N/NC(=O)c1cccc(F)c1 the results were KCNK3 block inactive, KCNQ1 block inactive, KCNK9 inh inactive, KCNQ1 act inactive and hERG protect -14.
O=C(N/N=C/c1sc(N2CCOCC2)nc1-c1ccccc1)c1ccccc1O was read as KCNK3 block inactive, KCNQ1 block 9*, KCNK9 inh inactive, KCNQ1 act inactive and hERG protect -13.
O=C(N/N=C/c1ccccc1OC(F)F)C1=COCCO1 was read as KCNK3 block inactive, KCNQ1 block inactive, KCNK9 inh inactive, KCNQ1 act inactive and hERG protect 1.
For O=C(Nc1ccc(S(=O)(=O)Nc2cnc3ccccc3n2)cc1)c1ccc(Cl)cc1Cl the results were KCNK3 block inactive, KCNQ1 block inactive, KCNK9 inh inactive, KCNQ1 act inactive and hERG protect -4.
C=CCNC(=O)/C(C#N)=C\c1cc(Cl)c(OCC)c(OC)c1 was read as KCNK3 block inactive, KCNQ1 block inactive, KCNK9 inh inactive, KCNQ1 act inactive and hERG protect -3.
Screening CN(Cc1ccccc1)C1=CC(=[N+]2CCCCC2)CC(C)(C)C1 returned KCNK3 block inactive, KCNQ1 block 6*, KCNK9 inh inactive, KCNQ1 act inactive and hERG protect -20.
CSCCC(NS(=O)(=O)/C=C/c1ccccc1)C(=O)NCCc1ccc(S(N)(=O)=O)cc1 (configuration not stated) was read as KCNK3 block inactive, KCNQ1 block inactive, KCNK9 inh inactive, KCNQ1 act inactive and hERG protect -10.
Screening COc1ccc(/C=C/c2cc(=O)c3cc(Cl)ccc3o2)cc1 returned KCNK3 block inactive, KCNQ1 block inactive, KCNK9 inh inactive, KCNQ1 act inactive and hERG protect 4.6*.
For Oc1ccc(CNc2ccccc2F)c2cccnc12 the results were KCNK3 block inactive, KCNQ1 block 7*, KCNK9 inh inactive, KCNQ1 act inactive and hERG protect -11.
Screening O=C(NC(Nc1nc2ccc([N+](=O)[O-])cc2s1)(C(F)(F)F)C(F)(F)F)c1ccccc1Cl returned KCNK3 block inactive, KCNQ1 block 10*, KCNK9 inh inactive, KCNQ1 act inactive and hERG protect -33.
`COc1ccc(-c2[nH]c3ccccc3c2SCCNC(=O)c2cc3ccccc3oc2=O)cc1` gave KCNK3 block inactive, KCNQ1 block 8*, KCNK9 inh inactive, KCNQ1 act inactive and hERG protect -16.
`Cn1c(CNC(=O)c2ccccc2F)nnc1SCc1ccc(Cl)cc1` gave KCNK3 block inactive, KCNQ1 block inactive, KCNK9 inh inactive, KCNQ1 act inactive and hERG protect 8.0*.
Cc1nc(SCC(=O)N2c3ccccc3NC(=O)CC2C)c2c(C)c(C)sc2n1 (configuration not stated) was read as KCNK3 block inactive.
`COC(=O)[C@@H](c1ccccc1)N(C)S(=O)(=O)c1cccc(S(=O)(=O)N(C)[C@@H](C(=O)OC)c2ccccc2)c1` gave KCNK3 block inactive, KCNQ1 block inactive, KCNK9 inh -7*, KCNQ1 act inactive and hERG protect -3.
For CC(CC(=O)Nc1ncc([N+](=O)[O-])s1)c1ccccc1 (configuration not stated) the results were KCNK3 block inactive, KCNQ1 block 11*, KCNK9 inh inactive, KCNQ1 act inactive and hERG protect -6.
For COC(=O)c1nc(Cl)c(Cl)c(N)c1Cl the results were KCNK3 block inactive, KCNQ1 block inactive, KCNK9 inh inactive, KCNQ1 act inactive and hERG protect -4.
CCN(C(=O)CSc1nc2ccccc2c(=O)n1C(C)COC)C1CCS(=O)(=O)C1 (configuration not stated) was read as KCNK3 block inactive, KCNQ1 block inactive, KCNK9 inh inactive, KCNQ1 act inactive and hERG protect -6.
Screening COC(=O)c1cc2c(-c3ccccc3)cc3ccccn3c-2c1C(=O)OC returned KCNK3 block -8.9*, KCNQ1 block inactive, KCNK9 inh inactive, KCNQ1 act inactive and hERG protect -6.
`O=C(CCC(=O)c1cccs1)NCc1cccc(Cl)c1` gave KCNK3 block inactive, KCNQ1 block inactive, KCNK9 inh inactive, KCNQ1 act inactive and hERG protect -14.
Screening O=C(NC(=S)N1CCN(c2ccccc2)CC1)c1ccccc1 returned KCNK3 block inactive, KCNQ1 block inactive, KCNK9 inh inactive, KCNQ1 act 20* and hERG protect 10*.
COc1cc(CNCCc2c[nH]c3ccccc23)ccc1OCc1ccc(F)cc1 was read as KCNK3 block inactive, KCNQ1 block inactive, KCNK9 inh -7.6*, KCNQ1 act inactive and hERG protect -27.
Cc1ccc(CSc2nnc(-c3ccc4c(c3)OCO4)o2)cc1 was read as KCNK3 block inactive, KCNQ1 block inactive, KCNK9 inh inactive, KCNQ1 act inactive and hERG protect -9.

Screening data (PubChem)
